From PubChem
bCat KO growth: primary screen for growth suppressors in beta-catenin knockout HCT116 cells (colon tumor, human); HCT116 beta-catenin knockout viability, CellTiter-Glo, 60 h; hits give low values; viability, % at 10 µM; 140,000 compounds, 1.5% hits;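 active means viability at or under a set limit, the compound median less 4 SD, cut at about 6% in these data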;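 further: 0% = Hyamine 1622 control at 20 µM and 100% = untreated cell control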
Autophagy HCS: autophagy modulators in MEF cells, primary screen, imaging, high-content, MEF GFP-LC3. MEF GFP-LC3 puncta imaging; test concentration mostly 10 µM. calls only at 10 µM (by protocol). 190,000 compounds, 0.98% hits. AID 463193, 2010;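 active means percentage of spot-positive cells more than 3 SD above its plate mean, without a fluorescence outlier flag or 80% toxicity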;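 further: spot-positive cell cutoff set from DMSO-treated cells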
Dynein cargo inh: inhibitors of GR-EGFP nuclear translocation, primary screen, dynein cargo transport inhibitor project, imaging, high-content, 3617.4 mouse cells | 220,000 compounds, 0.47% hits | test concentration mostly 20 µM; stimulated with dexamethasone, 1 µM; hits give low values | z-score, hits read low | AID 1381, 2008;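 active means plate z-score of nuclear minus cytoplasmic receptor signal below a set negative limit, without overly bright fluorescence or cell loss, cut at about -3.5 in these data, passing the limit was not always enough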;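 further: z-score of nuclear minus cytoplasmic ring GR-EGFP intensity difference per well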
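medium = tetracycline-free induction medium containing charcoal-stripped FBS | also added = 1.0 µM final dexamethasone stimulus | schedule = 48 h induction, 1 h compound, 30 min dex at 37 °C | technique = fixed, Hoechst-stained cells imaged at 10x for EGFP | measure = GR-EGFP nuclear translocation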
HCT116 PTEN-null: growth suppression of PTEN-null HCT116, primary screen, cell-based, CellTiter-Glo; HCT116 PTEN-null viability, 60 h; hits give low values; viability, % at 10 µM; 140,000 compounds, 1.2% hits; AID 827, 2007;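 active means viability at or below a set limit, 4 SD under the median of all tested compounds, cut at about 3.7% in these data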;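 further: PTEN knockout HCT116 line with beta catenin targeted HCT116 as companion control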
Lmaj promast: Leishmania major promastigote growth inhibition, primary screen; Leishmania major promastigotes, resazurin fluorescence viability; inhibition, % at 10 µM; 200,000 compounds, 9% hits; in the data active means inhibition above about 50%;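 further: promastigotes grown with compound for 44 hours at 28 °C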
* hit, by the source's call; i = inactive; nt = no result shown; + = active, no number. Most compounds without a hit are left out; they make up all but 9.2% or so of the library.

SMILES	bCat KO growth	Autophagy HCS	Dynein cargo inh	HCT116 PTEN-null	Lmaj promast
Cc1cc(C)c(S(=O)(=O)n2nc(C)c(Br)c2C)c(C)c1	98	i	-0.75	96	6
COc1ccc(C[C@H]2CN3C(=NC[C@@H]3C(C)C)N2CCNC(=O)c2ccc(C)c(Br)c2)cc1	nt	i	1.4	nt	99*
COc1c(Cl)cc(Cl)cc1/C=C/C(=O)c1ccc(NC(=O)c2cccs2)cc1	2.6*	i	-3.4	1.8*	100*
O=C(COc1ccc(S(=O)(=O)NC2CCCCC2)cc1)NCCC1=CCCCC1	101	i	-0.016	93	59*
COc1cc(SC#N)ccc1N=Cc1c(C)[nH]n(-c2ccc(C)c(C)c2)c1=O	0.8*	i	0.65	0.3*	99*
CC(=O)C(Cc1ccccc1)NC(=O)CN1CCc2ccccc2C1 (stereo not drawn)	nt	i	0.2	nt	11
O=C(COC(=O)C(Cc1ccccc1)NC(=O)c1ccc(Cl)cc1)c1ccc(Cl)cc1 (stereo not drawn)	91	i	0.33	98	54*
CS(=O)(=O)N1CCN(C(=O)NC2CCCCC2)CC1	nt	i	-0.93	nt	-4
Oc1c(C(c2cccs2)N2CCN(c3ccccc3)CC2)ccc2cccnc12 (stereo not drawn)	3.0*	i	-2.3	5	84*
N#CC(c1nc2ccccc2nc1OCCO)S(=O)(=O)c1ccccc1 (stereo not drawn)	nt	nt	-0.67	nt	nt
O=C(NC1CC1)c1ccc(F)cc1Cl	86	i	-0.28	109	-4
Cc1ccc2cc(CN(CC3CCCO3)C(=S)Nc3ccccc3)c(=O)[nH]c2c1C (stereo not drawn)	29	i	0.88	28	67*
O=C1NC(=S)N/C1=C/c1cccnc1	nt	nt	0.95	nt	nt
CN(/N=C/c1ccc([N+](=O)[O-])o1)c1ccccc1	nt	i	1.7	nt	71*
O=c1[nH]c(SCc2nc3ccccc3c(=O)n2-c2ccccc2C(F)(F)F)nc2ccccc12	79	i	-0.17	76	23
O=C(CCc1ccccc1)NNC(=O)c1ccccc1C(=O)O	98	i	-0.24	95	60*
Cc1ccc(S(=O)(=O)N2CCN(c3ccc(C(=O)N4CCOCC4)cc3[N+](=O)[O-])CC2)cc1	82	i	-0.25	87	61*
COC(=O)C1=C(C)NC(C)=C(C(=O)OC)C1c1cn(-c2ccccc2)nc1-c1ccco1	34	i	-1	51	64*
Cc1ccc(NC(=S)N/N=C/c2c(C)nn(-c3ccccc3)c2N2CCCC2)cc1	80	i	-0.46	65	10
COc1ccc(-c2nn(-c3ccccc3)cc2CO)cc1	91	i	-0.52	93	17
Cc1ccc(C)c2[nH]c(=O)c(CN(Cc3ccco3)C(=S)NCC3CCCO3)cc12 (stereo not drawn)	nt	i	-1.5	nt	59*
CCOc1ccc(C(=O)Nc2cc(-c3nc4ccccc4[nH]3)ccc2C)cc1[N+](=O)[O-]	63	i	0.36	61	36
Cn1nc(C(F)(F)F)c2cc(C(=O)Nc3ccc(C(F)(F)F)cc3)sc21	nt	nt	-0.2	nt	nt
Nc1c(N2CCCC2)cc(Cl)c2nonc12	95	i	-2.1	106	86*
CCOc1ccc(CN(C(=O)c2oc3cc(C)ccc3c2C)C2CCS(=O)(=O)C2)cc1 (stereo not drawn)	16	i	3	16	31
O=C(CCSc1nc(-c2ccco2)cc(C(F)(F)F)n1)NCCN1CCOCC1	nt	i	1.8	nt	-4
CN1CCN(C(=O)CSc2nc(-c3cccs3)ccc2C#N)CC1	98	i	-0.65	97	95*
C=CCOC(=O)C1=C(C)NC(SCC(N)=O)=C(C#N)C1c1ccc(C)cc1 (stereo not drawn)	nt	nt	-0.65	nt	nt
CCO[C@H]1OC(C(=O)NCc2ccccc2)=C[C@@H](c2ccc(C(F)(F)F)cc2)[C@@H]1CCCO	nt	i	3.3	nt	53*
COc1ccc(OC)c(N(CC(=O)Nc2ccc3c(c2)OCCO3)S(C)(=O)=O)c1	109	i	1.5	102	0
